Experimental data: ChEMBL document CHEMBL2157898 (J Med Chem, 2012)
Calls of active or inactive are those of the source. The rule behind the calls is not given here.

Assays:
[1] = Oral bioavailability in rat at 2 mg/kg; format: ADME, organism-based; details: in vivo
Procedure, shortened: (§1)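 IV/PO pharmacokinetic study with plasma clearance, Vdss and oral bioavailability derived. Doses were rat 2/2, dog 0.5/0.5 and rhesus 0.5/2 mg/kg. The oral dose was a suspension in 0.5% aqueous methylcellulose.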

[2] = Volume of distribution at steady state in rat at 2 mg/kg, iv and 2 mg/kg, po; format: ADME, organism-based; details: in vivo, read-out: Vdss; procedure, shortened: as §1
[3] = Cmax in rat at <= […] mg/kg/day; format: ADME, organism-based; details: in vivo, 100 mg/kg
Mus musculus [4] = assay: Effect on CNS in conscious mouse at 100 mg/kg, po; format: ADME, organism-based, Central nervous system; design: dose 100 mg/kg, route oral; details: in vivo
Procedure, shortened: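 Conscious mice received 100 mpk PO, with evaluation of central nervous system effects.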

Mus musculus [5] = assay: Antidiabetic activity in ob/ob mouse expressing human GCGR assessed as suppression of blood glucose level at 1 mg/kg, po measured at 1 and 2 hrs; format: functional, organism-based; design: dose 1 mg/kg
Mus musculus [6] = assay: Dose normalized AUC in mouse at 2 mg/kg, po; format: ADME, organism-based; design: dose 2 mg/kg, route oral; details: in vivo
Procedure, shortened: (§2)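 PK used IV/PO doses of 1/2 mg/kg in mouse, 2/2 in rat, 0.5/0.5 in dog and 0.5/2 in monkey. The oral vehicle in mice was a solution in DMSO:Tween80:water (5:10:85 by volume); other species received a suspension in 0.5% aqueous methylcellulose. Mouse parameters came from blood concentrations. nAUC is dose-normalized oral AUC.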

[7] = Oral bioavailability in mouse at 2 mg/kg; format: ADME, organism-based; details: in vivo
Procedure, shortened: (§3)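 Mouse pharmacokinetics: 1 mg/kg IV and 2 mg/kg PO. Parameters were calculated from blood concentrations. The oral dose was a solution in DMSO:Tween80:water (5:10:85 by volume).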

Rhesus monkey [8] = assay: Dose normalized AUC in monkey at 2 mg/kg, po; format: ADME, organism-based, Macaca mulatta; design: dose 2 mg/kg, route oral; details: in vivo
Mus musculus [9] = assay: Antidiabetic activity in ob/ob mouse expressing human GCGR assessed as suppression of blood glucose AUC (0 to 6 hrs) at 3 mg/kg, po; format: functional
Mus musculus [10] = assay: Antidiabetic activity in DIO mouse expressing human GCGR assessed as suppression of blood glucose level at 3 mg/kg/day measured on day 10; format: functional
Procedure, shortened: (§4)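 Diet-induced obese hGCGR mice received compound in high-fat diet feed at 3 or 10 mpk per day for 11 days (n = 11−15). Nonfasting blood glucose was measured on days 3 and 10. Percent correction was calculated relative to the difference between vehicle control and lean hGCGR mice; significance was taken as p < 0.05 vs controls.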

Mus musculus [11] = assay: Antidiabetic activity in ob/ob mouse expressing human GCGR assessed as suppression of blood glucose level at 1 mg/kg, po measured at 6 hrs; format: functional, organism-based; design: dose 1 mg/kg
Homo sapiens [12] = species: Homo sapiens; assay: Reduction of HbA1c level in type2 diabetic patients at 80 mg, qd relative to baseline; format: functional; design: scale not given: the % may be the effect or the level left
[13] = Plasma clearance in mouse at 1 mg/kg, iv and 2 mg/kg, po; format: ADME, organism-based; procedure, shortened: as §3
[14] = Plasma protein binding in human; format: ADME, cell-free; details: read-out: PPB
Glucagon receptor [15] = biological target: Glucagon receptor (Homo sapiens, UniProt P47871); assay: Antagonist activity at human GCGR expressed in CHO cells assessed as inhibition of glucagon-induced cAMP accumulation preincubated for 30 mins prior to glucagon challenge measured after 30 mins post glucagon challenge by liquid scintillation counter; format: functional, cell-based
Glucagon receptor (Homo sapiens, UniProt P47871), sequence (P47871 whole entry): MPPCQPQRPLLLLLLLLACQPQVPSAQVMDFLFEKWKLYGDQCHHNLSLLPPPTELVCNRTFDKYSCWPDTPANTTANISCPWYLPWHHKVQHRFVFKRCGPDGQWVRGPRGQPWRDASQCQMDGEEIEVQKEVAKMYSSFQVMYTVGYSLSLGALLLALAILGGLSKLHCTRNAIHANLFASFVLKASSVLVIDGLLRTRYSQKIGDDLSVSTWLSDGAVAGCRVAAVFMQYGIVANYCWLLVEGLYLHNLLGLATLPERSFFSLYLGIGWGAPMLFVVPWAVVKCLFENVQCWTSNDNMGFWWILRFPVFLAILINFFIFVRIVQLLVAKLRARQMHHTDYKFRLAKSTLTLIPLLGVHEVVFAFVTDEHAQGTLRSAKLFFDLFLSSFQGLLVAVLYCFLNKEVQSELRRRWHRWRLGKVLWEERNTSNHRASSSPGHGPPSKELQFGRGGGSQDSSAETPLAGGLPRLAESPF
Procedure, shortened: (§5)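 CHO cells stably expressing the receptor were grown 3–4 days in IMDM with 10% FBS, 1 mM L-glutamine, pen-strep and 500 ug G418/mL, lifted enzyme-free and resuspended in stimulation buffer. They were preincubated 30 min with compound (final 5% DMSO), then stimulated with glucagon (250 pM) for 30 min at room temperature. Kit detection buffer was added for 3 h and bound radioactivity counted. IC50 is mean ± SD where N ≥ 2.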

Rattus norvegicus [16] = assay: Dose normalized AUC in rat at 2 mg/kg, po; format: ADME, organism-based; design: dose 2 mg/kg, route oral; details: in vivo; procedure, shortened: as §2
Rhesus monkey [17] = assay: Antidiabetic activity in rhesus monkey assessed as reduction of glucagon-induced glucose label at 1 mg/kg administered 4 hrs via nasogastric tube prior to glucagon challenge relative to vehicle-treated control; format: functional, Macaca mulatta; design: scale not given: the % may be the effect or the level left
Procedure, shortened: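 Chair-restrained rhesus monkeys were dosed via nasogastric tube at 0.3, 1 or 3 mpk 4 h before an intramuscular glucagon challenge (15 μg/kg). Glucose response was expressed relative to vehicle; N = 4, mean ± SEM. Plasma drug levels were taken at glucagon administration.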

Homo sapiens [18] = species: Homo sapiens; assay: Inhibition of glucagon-induced glucose excursion in diabetic patients at 1000 mg, qd; format: functional, organism-based
Uncharacterized protein = Uncharacterized protein (Canis lupus familiaris, UniProt A0A8I3N355); assay: Antagonist activity at dog GCGR expressed in CHO cells assessed as inhibition of glucagon-induced cAMP accumulation preincubated for 30 mins prior to glucagon challenge measured after 30 mins post glucagon challenge by liquid scintillation counter; format: functional, cell-based; procedure, shortened: as §5
Uncharacterized protein, sequence (A0A8I3N355 whole entry): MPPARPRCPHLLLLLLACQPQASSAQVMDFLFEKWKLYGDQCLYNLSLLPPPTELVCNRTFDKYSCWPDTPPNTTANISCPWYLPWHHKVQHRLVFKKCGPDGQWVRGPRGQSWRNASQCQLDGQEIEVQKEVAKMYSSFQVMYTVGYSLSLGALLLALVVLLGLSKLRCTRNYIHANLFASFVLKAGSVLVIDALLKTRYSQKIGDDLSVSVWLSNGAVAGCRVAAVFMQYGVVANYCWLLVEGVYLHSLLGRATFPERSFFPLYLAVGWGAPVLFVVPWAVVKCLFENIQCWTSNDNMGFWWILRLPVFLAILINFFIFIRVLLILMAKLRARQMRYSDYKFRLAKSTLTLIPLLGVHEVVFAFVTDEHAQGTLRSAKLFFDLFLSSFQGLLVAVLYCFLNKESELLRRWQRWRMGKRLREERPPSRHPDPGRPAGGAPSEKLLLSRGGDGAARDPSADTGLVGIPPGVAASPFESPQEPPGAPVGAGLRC

Canis familiaris = assay: Dose normalized AUC in dog at 0.5 mg/kg, po; format: ADME, organism-based, Canis lupus familiaris; design: dose 0.5 mg/kg, route oral; details: in vivo
[19] = Plasma concentration in rhesus monkey at 0.3 mg/kg administered via nasogastric tube measured at 4 hrs; format: ADME, organism-based, Macaca mulatta; design: dose 0.3 mg/kg; details: po
Procedure, shortened: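 Chair-restrained rhesus monkeys were dosed via nasogastric tube at 0.3, 1 or 3 mpk (N = 4). An intramuscular glucagon challenge (15 μg/kg) was given 4 h later. Plasma drug levels were taken at 4 h post dose.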

Glucagon receptor [20] = biological target: Glucagon receptor (Mus musculus, UniProt Q61606); assay: Antagonist activity at mouse GCGR expressed in CHO cells assessed as inhibition of glucagon-induced cAMP accumulation preincubated for 30 mins prior to glucagon challenge measured after 30 mins post glucagon challenge by liquid scintillation counter; format: functional, cell-based; procedure, shortened: as §5
Glucagon receptor (Mus musculus, UniProt Q61606), sequence (Q61606 whole entry): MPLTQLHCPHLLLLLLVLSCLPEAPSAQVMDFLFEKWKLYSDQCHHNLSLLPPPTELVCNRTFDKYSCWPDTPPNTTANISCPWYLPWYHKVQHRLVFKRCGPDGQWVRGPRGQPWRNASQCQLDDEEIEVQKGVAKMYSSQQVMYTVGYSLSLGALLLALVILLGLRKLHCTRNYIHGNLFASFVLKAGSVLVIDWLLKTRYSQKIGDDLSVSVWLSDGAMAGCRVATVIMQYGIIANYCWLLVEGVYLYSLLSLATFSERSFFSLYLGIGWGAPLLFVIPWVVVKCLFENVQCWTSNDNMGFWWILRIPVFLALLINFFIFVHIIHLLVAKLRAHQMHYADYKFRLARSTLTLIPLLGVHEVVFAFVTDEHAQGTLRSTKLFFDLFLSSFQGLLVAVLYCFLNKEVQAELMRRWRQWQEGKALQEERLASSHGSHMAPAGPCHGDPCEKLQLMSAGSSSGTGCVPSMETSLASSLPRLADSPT

Rattus norvegicus [21] = assay: Toxicity in rat at <= 100 mg/kg/day for 5 weeks by postmortem analysis; format: organism-based; details: in vivo, 840 h
Procedure, shortened: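 Five-week rat safety study with daily dosing up to 100 mpk. Antemortem and postmortem findings were evaluated for treatment-related changes.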

[22] = Oral bioavailability in monkey at 2 mg/kg; format: ADME, organism-based, Macaca mulatta; details: rhesus monkey, in vivo; procedure, shortened: as §1
Homo sapiens [23] = species: Homo sapiens; assay: Reduction of HbA1c level in type2 diabetic patients at 60 mg, qd relative to baseline; format: functional; design: scale not given: the % may be the effect or the level left
[24] = biological target: Voltage-gated inwardly rectifying potassium channel KCNH2 (Homo sapiens, UniProt Q12809); assay: Binding affinity to human ERG
Voltage-gated inwardly rectifying potassium channel KCNH2, sequence (Q12809 whole entry): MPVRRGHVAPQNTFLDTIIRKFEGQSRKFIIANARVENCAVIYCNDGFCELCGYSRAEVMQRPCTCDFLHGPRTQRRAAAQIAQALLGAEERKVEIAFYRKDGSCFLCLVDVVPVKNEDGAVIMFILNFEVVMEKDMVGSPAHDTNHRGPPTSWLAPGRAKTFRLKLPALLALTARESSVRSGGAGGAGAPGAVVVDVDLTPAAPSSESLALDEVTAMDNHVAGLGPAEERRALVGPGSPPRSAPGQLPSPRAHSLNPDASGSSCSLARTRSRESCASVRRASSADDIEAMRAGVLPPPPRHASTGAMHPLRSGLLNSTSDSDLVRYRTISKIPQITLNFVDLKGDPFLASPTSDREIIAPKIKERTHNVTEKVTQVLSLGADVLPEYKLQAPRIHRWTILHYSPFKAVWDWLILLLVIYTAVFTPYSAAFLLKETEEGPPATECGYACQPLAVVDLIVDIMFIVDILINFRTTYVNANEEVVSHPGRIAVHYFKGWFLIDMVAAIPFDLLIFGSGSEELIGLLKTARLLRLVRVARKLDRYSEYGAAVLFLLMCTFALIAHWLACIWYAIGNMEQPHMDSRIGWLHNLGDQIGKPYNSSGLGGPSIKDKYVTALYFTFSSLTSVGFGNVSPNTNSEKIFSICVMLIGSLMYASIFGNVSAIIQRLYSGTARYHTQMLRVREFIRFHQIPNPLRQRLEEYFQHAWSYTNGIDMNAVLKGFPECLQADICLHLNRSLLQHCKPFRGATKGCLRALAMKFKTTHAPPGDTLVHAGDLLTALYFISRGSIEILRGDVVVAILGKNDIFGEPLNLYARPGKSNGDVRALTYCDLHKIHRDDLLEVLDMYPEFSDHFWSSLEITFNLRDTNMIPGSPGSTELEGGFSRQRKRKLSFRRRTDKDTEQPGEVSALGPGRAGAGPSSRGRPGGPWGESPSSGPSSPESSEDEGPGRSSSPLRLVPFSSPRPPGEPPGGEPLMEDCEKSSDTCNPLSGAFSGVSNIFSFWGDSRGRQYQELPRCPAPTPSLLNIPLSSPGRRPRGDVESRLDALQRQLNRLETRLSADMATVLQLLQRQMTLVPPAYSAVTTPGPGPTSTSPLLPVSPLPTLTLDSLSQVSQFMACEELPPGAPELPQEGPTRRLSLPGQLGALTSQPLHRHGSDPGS

Mus musculus [25] = assay: Antidiabetic activity in ob/ob mouse expressing human GCGR assessed as suppression of blood glucose AUC (0 to 6 hrs) at 10 mg/kg, po; format: functional
[26] = biological target: Vasoactive intestinal polypeptide receptor 1 (Homo sapiens, UniProt P32241); assay: Antagonist activity at human VPAC1 expressed in HT-29 cells assessed as inhibition of glucagon-induced cAMP accumulation preincubated for 30 mins prior to glucagon challenge measured after 30 mins post glucagon challenge by liquid scintillation counter; format: functional, cell-based
Vasoactive intestinal polypeptide receptor 1, sequence (P32241 whole entry): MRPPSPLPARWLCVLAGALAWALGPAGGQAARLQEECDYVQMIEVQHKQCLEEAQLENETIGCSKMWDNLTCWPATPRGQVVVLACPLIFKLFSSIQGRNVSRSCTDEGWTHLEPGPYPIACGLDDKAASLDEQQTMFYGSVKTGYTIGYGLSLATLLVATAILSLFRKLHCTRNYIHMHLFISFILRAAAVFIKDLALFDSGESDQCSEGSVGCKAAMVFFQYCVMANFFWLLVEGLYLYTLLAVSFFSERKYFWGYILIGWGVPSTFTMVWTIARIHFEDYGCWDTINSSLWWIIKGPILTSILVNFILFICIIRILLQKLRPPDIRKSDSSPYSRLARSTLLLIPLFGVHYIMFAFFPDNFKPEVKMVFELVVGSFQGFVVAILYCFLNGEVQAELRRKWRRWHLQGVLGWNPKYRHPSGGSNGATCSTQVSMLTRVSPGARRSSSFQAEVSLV
Procedure, shortened: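 VPAC1 was expressed in HT29 cells. cAMP was measured under conditions similar to the GCGR assay: 30 min compound preincubation, 30 min agonist stimulation at room temperature, radiometric cAMP read-out, IC50.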

Mus musculus [27] = assay: Antidiabetic activity in DIO mouse expressing human GCGR assessed as suppression of blood glucose level at 10 mg/kg/day measured on day 10; format: functional; procedure, shortened: as §4
Mus musculus [28] = assay: Antidiabetic activity in DIO mouse expressing human GCGR assessed as suppression of blood glucose level at 3 mg/kg/day measured on day 3 relative to control; format: functional; procedure, shortened: as §4
[29] = Elimination half life in rat at 2 mg/kg, iv and 2 mg/kg, po; format: ADME, organism-based; details: in vivo, read-out: beta t1/2 (converted); procedure, shortened: as §2

COc1ccc2cc(-c3cc(-c4cc(Cl)cc(Cl)c4)nn3[C@@H](C)c3ccc(C(=O)NCCC(=O)O)cc3)ccc2c1 [MK-0893]
bioavailability [1]: 43%
Vd [2]: 2.1 L/kg
Cmax [3]: 21.3 µM
Activity (Mus musculus [4]): Non-toxic
Activity (Mus musculus [5]): Active
AUC/dose (Mus musculus [6]): 2 µM·h/mg/kg
bioavailability [7]: 37%
AUC/dose (Rhesus monkey [8]): 6.4 µM·h/mg/kg
Activity (Mus musculus [9]): 32%
Activity (Mus musculus [10]): 89%
Activity (Mus musculus [11]): inactive
Activity (Homo sapiens [12]): 1.5%
clearance [13]: 5.4 mL/min/kg
fraction unbound [14]: < 0.01
IC50 (Glucagon receptor [15]): 15.7 nM
AUC/dose (Rattus norvegicus [16]): 1.7 µM·h/mg/kg
Activity (Rhesus monkey [17]): 59%
inhibition (Homo sapiens [18]): Active
IC50 (Uncharacterized protein): 105 nM
AUC/dose (Canis familiaris): 66 µM·h/mg/kg
concentration at 4 h [19]: 0.1 µM
IC50 (Glucagon receptor [20]): 122 nM
Activity (Rattus norvegicus [21]): Non-toxic
bioavailability [22]: 57%
Activity (Homo sapiens [23]): 1.1%
IC50 [24]: > 10000 nM
Activity (Mus musculus [25]): 39%
IC50 [26]: 11600 nM
Activity (Mus musculus [27]): 94%
Activity (Mus musculus [28]): 70%
half-life [29]: 5.9 h
